The results in this text go back to publication PMC9732910 (Genes & Development, 2022).

Where a chain is given by its changes, count along the chain named. “Also recorded” adds a separate entry of the source. *1 amine or outer side, *2 acyl side, *3 side chain or, on linkers, in order; H or OH if unused. Where a SMILES comes first, the peptide text is derived from it. Bridges are numbered along the chain shown (N, C = ends). Primed or numbered codes have the meaning given here. Where no end group is shown, it is not given here. The star is where a group is joined. Lys(Biotin) = O=C(CCCC[C@@H]1SC[C@@H]2NC(=O)N[C@@H]21)NCCCC[C@H](N[*:1])C(=O)[*:2]; PEG3′ = PEG3 spacer coupled to the N-terminus before Fmoc-Lys(Biotin); FITC = O=C1OC2(c3ccc(O)cc3Oc3cc(O)ccc32)c2ccc(NC(=S)*)cc21; mXylylene = c1cc(C[*:1])cc(C[*:2])c1

For one data set, the system named is BRD2, BRD3, and BRD4. The experiment in a line: Degradation of BET proteins BRD2, BRD3 and BRD4 in PC3 cells. In kind it is cell-based, human. To be noted: 5 μM, 4 h. A digest of the protocol: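 PC3 cells in DMEM with 10% FBS were plated in 24-well plates 24 h before dosing. They got fresh medium with 5 μM test compound or reference degraders, or DMSO as reference, for 4 h. Cells were washed in TBS/0.05% Tween 20 and lysed in Tris pH 7.5, NaCl, deoxycholate, glycerol, Triton X-100 and inhibitor buffer. BET proteins were read by Western blot.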

The test system of a further data set is hTERT-BJ1 cells. The experiment in a line: Cytotoxicity in normal human cell line, CellTiter-Glo 2.0. In kind it is cell-based. To be noted: hTERT-BJ1, 24h, 72h and 96h. The method in brief: (§1)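 Cells kept in DMEM with 10% FBS and seeded in 96-well plates at 50% confluency 24 h before treatment. Medium was then replaced with fresh medium holding the test compound at varying concentrations, or an equal volume of DMSO as negative control. Viable cell titre was read at the end of treatment by CellTiter-Glo 2.0 luminescence.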

Data set [1] has as its target T1, KLHL20 (Homo sapiens, UniProt Q9Y2M5).
T1 sequence (Q9Y2M5 1-609): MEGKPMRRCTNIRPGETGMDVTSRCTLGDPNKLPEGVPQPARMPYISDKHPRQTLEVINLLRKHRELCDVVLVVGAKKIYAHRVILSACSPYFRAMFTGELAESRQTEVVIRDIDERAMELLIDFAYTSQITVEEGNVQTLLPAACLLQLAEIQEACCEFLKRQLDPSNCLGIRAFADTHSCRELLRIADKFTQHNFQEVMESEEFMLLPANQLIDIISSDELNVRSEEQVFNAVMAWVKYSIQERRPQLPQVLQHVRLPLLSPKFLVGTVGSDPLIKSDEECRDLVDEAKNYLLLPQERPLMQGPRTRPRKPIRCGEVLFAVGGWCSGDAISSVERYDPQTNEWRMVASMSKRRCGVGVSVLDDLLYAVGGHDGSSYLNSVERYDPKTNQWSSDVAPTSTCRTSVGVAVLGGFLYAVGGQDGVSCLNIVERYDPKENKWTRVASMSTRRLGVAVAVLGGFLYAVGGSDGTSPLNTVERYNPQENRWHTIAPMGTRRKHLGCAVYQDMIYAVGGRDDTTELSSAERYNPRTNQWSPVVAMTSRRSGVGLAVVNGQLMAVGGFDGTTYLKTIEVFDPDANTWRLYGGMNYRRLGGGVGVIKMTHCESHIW
The data set is classed as binding. To be noted: PC3 lysates, immobilized compound. A digest of the protocol: (§2)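 Biotinylated test compound (430 nM) was captured on BSA-blocked NeutrAvidin magnetic beads for 1 h at 4°C. Beads were incubated with PC3 lysate diluted 1:7 to 1.6 mg/mL total protein in TBS, 1 mM DTT, 0.1% BSA and protease/phosphatase inhibitors for 1 h at 4°C. After three TBS/DTT/BSA washes, bound proteins were eluted in Laemmli buffer with 5% BME for Western blotting.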

The test system of another data set is MDA-MB-231 cells. Briefly: Cell proliferation, CellTiter-Glo 2.0, MDA-MB-231. The data set is classed as cell-based, human. The note with it: MDA-MB-231, 24h, 72h and 96h. The method in brief: as §1
On the technique in general: ATP-based viability assays read luminescence as a measure of living cells.

A further data set concerns PC3 cells. Briefly: Cell proliferation, CellTiter-Glo 2.0, PC3. In kind it is cell-based, human. The note with it: PC3, 24, 72, and 96 h. A digest of the protocol:
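PC3 prostate cancer cells in DMEM with 10% FBS were seeded in 96-well plates at 50% confluency 24 h beforehand. They were switched to fresh medium with different concentrations of test compound or reference degraders (DMSO-volume negative control) for 24, 72 and 96 h. Cell titre was measured by CellTiter-Glo 2.0 luminescence; SD, N = 3.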

Another data set addresses T2, KLHL20^K498A (Homo sapiens, UniProt Q9Y2M5, K498A).
T2 sequence (Q9Y2M5 317-603 K498A): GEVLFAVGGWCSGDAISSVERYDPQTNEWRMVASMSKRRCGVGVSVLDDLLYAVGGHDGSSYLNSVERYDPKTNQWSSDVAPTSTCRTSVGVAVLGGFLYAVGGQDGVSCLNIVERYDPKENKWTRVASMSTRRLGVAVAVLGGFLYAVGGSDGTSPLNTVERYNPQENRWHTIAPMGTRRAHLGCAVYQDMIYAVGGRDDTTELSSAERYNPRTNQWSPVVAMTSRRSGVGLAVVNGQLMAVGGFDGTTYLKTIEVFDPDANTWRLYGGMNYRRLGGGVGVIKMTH
Briefly: FP binding to KLHL20 Kelch mutant K498A. To be noted: FITC-labeled BTR2000. The method in brief: (§3)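 His-tagged wild-type or quick-change point-mutant KLHL20 Kelch domain was expressed in E. coli Rosetta (DE3) (0.3 mM IPTG, 18°C overnight). It was Ni-NTA purified and dialysed into TBS pH 7.5 with 1 mM DTT. Protein at 0–15 μM was incubated with 20 nM FITC-labelled peptide for 30 min at 4°C in 1× TBS/1 mM DTT. FP was read at 485/528 nm; LAAAV peptide served as negative control.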

In another data set the target is T3, KLHL12 (Homo sapiens, UniProt Q53G59).
T3 sequence (Q53G59 1-568): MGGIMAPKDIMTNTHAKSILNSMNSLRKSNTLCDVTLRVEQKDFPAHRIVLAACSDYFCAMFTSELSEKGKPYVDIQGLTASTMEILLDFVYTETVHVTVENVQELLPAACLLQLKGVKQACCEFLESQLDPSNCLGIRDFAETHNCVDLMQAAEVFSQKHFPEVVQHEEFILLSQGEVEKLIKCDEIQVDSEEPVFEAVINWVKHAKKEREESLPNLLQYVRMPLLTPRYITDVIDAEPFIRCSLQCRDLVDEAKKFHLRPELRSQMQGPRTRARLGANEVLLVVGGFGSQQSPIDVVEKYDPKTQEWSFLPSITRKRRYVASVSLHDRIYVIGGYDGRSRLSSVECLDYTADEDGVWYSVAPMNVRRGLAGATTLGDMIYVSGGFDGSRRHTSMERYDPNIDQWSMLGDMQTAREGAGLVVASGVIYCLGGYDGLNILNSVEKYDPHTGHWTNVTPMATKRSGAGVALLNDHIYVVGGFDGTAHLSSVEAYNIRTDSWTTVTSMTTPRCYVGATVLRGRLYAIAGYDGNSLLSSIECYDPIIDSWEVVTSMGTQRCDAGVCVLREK
In kind it is binding. To be noted: PC3 lysates, immobilized compound. The method in brief: as §2

The next data set concerns the target T4, KLHL20^L592G (Homo sapiens, UniProt Q9Y2M5, L592G).
T4 sequence (Q9Y2M5 317-603 L592G): T2 sequence (Q9Y2M5 317-603 K498A) with A182K, L276G
The experiment in a line: FP binding to KLHL20 Kelch mutant L592G. The note with it: FITC-labeled BTR2000. A digest of the protocol:
as §3

The target in the next data set is T5, KLHL20^H499G (Homo sapiens, UniProt Q9Y2M5, H499G).
T5 sequence (Q9Y2M5 317-603 H499G): T2 sequence (Q9Y2M5 317-603 K498A) with A182K, H183G
Briefly: FP binding to KLHL20 Kelch mutant H499G. To be noted: FITC-labeled BTR2000.

Data set [2] has as its target T1, KLHL20. Briefly: MS-based proteomics of pull-down eluates from PC3 lysates. The data set is classed as binding. The note with it: N = 3, control called PGL control in Table S1. The method in brief:
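NeutrAvidin Dynabeads were blocked with 0.1% BSA for 2 h at 4°C and loaded with 430 nM biotinylated compound for 1 h at 4°C. PC3 lysate (1:7 diluted, 1.6 mg/mL total protein, TBS/1 mM DTT/0.1% BSA/inhibitors) was bound for 1 h at 4°C. Beads were washed three times, eluted in Laemmli/5% BME and in-gel trypsin-digested. Eluates were analysed by LC-MS/MS with label-free quantification.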

Another data set deals with T6, KLHL20 Kelch domain (human, UniProt Q9Y2M5 317-603).
T6 sequence (looked up): T2 sequence (Q9Y2M5 317-603 K498A) with A182K
Briefly: fluorescence polarisation.

Take `Cc1sc2c(c1C)C(c1ccc(Cl)cc1)=N[C@@H](CC(=O)NCCCCNC(=O)COc1cccc3c1C(=O)N(C1CCC(=O)NC1=O)C3=O)c1nnc(C)n1-2` (stereo partly shown) [dBET1]: the BET protein degradation result with BRD2, BRD3, and BRD4 is recorded as “showed efficacy”. The normal cell cytotoxicity entry in the data set on hTERT-BJ1 cells is “some degree of cytotoxicity”.

Consider “cyclized CPGLC: BTR2000 with the aspartic acid mutated; KLHL20-binding deficient cyclized peptide ({Lys(Biotin)-PEG3′}-CPGLC-NH2; linker 1-5 via mXylylene)”, for which the “enrichment / binding of KLHL20 in pull-down” value (“enrichment / binding of KLHL20” for short) with KLHL20 [1] is reported as “no binding to KLHL20”.

For `COc1cc(C(=O)NCCOCCOCCOCCNC(=O)C[C@@H]2N=C(c3ccc(Cl)cc3)c3c(sc(C)c3C)-n3c(C)nnc32)ccc1NC(=O)[C@@H]1N[C@@H](CC(C)(C)C)[C@](C#N)(c2ccc(Cl)cc2F)[C@H]1c1cccc(Cl)c1F` [A1874], the BET protein degradation entry in the data set on BRD2, BRD3, and BRD4 was “not effective; also recorded: ineffective”.

On to “cyclized CPDAC: BTR2000 with the leucine mutated; KLHL20-binding deficient cyclized peptide (CPDAC-NH2; linker 1-5 via mXylylene)”, for which, in the data set with KLHL20 [1], the “enrichment / binding of KLHL20” value is “no binding to KLHL20”.

“CPGAC: cyclized double-mutant of BTR2000 used as pull-down control ({Lys(Biotin)-PEG3′}-CPGAC-NH2; linker 1-5 via mXylylene)”: in the data set with KLHL20 [1], the “enrichment / binding of KLHL20” value is “no binding to KLHL20”.

Turning to `Cc1ncsc1-c1ccc(CNC(=O)[C@@H]2C[C@@H](O)CN2C(=O)[C@@H](NC(=O)COCCOCCOCCNC(=O)C[C@@H]2N=C(c3ccc(Cl)cc3)c3c(sc(C)c3C)-n3c(C)nnc32)C(C)(C)C)cc1` [MZ1], in the data set with BRD2, BRD3, and BRD4, the BET protein degradation result is reported as “showed efficacy”. In addition, the cell growth inhibition result in the data set on MDA-MB-231 cells and in the data set with PC3 cells was “higher efficiency than BTR2004” throughout. The normal cell cytotoxicity result with hTERT-BJ1 cells is recorded as “some degree of cytotoxicity”.

Turning to `CC(C)C[C@@H]1NC(=O)[C@H](CC(=O)O)NC(=O)[C@@H]2CCCN2C(=O)[C@@H](NC(=S)Nc2ccc3c(c2)C(=O)OC32c3ccc(O)cc3Oc3cc(O)ccc32)CSCc2cccc(c2)CSC[C@@H](C(N)=O)NC1=O` [BTR2000] ({FITC}-CPDLC-NH2; linker 1-5 via mXylylene), the “binding to KLHL20^K498A relative to wild type” value at KLHL20^K498A is on record as “important for BTR2000 binding”. For the same molecule, the “enrichment / binding of KLHL20” value on KLHL20 [1] is reported as “successfully enriched KLHL20”. On KLHL12, the “enrichment of KLHL12 in pull-down” value is recorded as “not KLHL12”. Further, at KLHL20^L592G, the “binding to KLHL20^L592G relative to wild type” value was “more prominent loss in binding”. Further, at KLHL20^H499G, the “binding to KLHL20 H499 mutant relative to wild type” value is listed as “more prominent loss in binding”. Besides, the “log2 fold change BTR2000/CPGAC of KLHL20” value at KLHL20 [2] was determined as 11.

Consider {FITC}-CPDLC-NH2 (linker 1-5 via mXylylene) [FITC-labeled BTR2000 (macrocycle CPDLC)], for which the Kd (as a rule, a measure of binding affinity in units of concentration) with KLHL20 Kelch domain is approximately 600 nM.

In the case of {FITC}-LPDLV-NH2 [FITC-labeled linear LPDLV peptide], the Kd with KLHL20 Kelch domain is more than 5000 nM.

In the data set with KLHL20 Kelch domain, {FITC}-CPDLVC-NH2 (linker 1-6 via mXylylene) [FITC-labeled macrocycle CPDLVC] displayed a Kd of approximately 600 nM.
